Results: ChEMBL document CHEMBL2311323, “Synthesis and biological evaluation of N-alkyl-N-(4-methoxyphenyl)pyridin-2-amines as a new class of tubulin polymerization inhibitors” (Bioorg Med Chem, 2013)

Tests used:
[1] = Growth inhibition of human KBVIN cells by SRB assay; type: functional
Procedure, shortened: (§1)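 Sulforhodamine B staining of human tumor cell lines: A-549 lung carcinoma, KB nasopharyngeal epidermoid carcinoma, P-gp-expressing vincristine-resistant KB (KBVIN) and DU145 prostate cancer. GI50 is the molar concentration giving 50% growth inhibition, reported as mean ± SD from at least triplicate runs.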

DU-145 [2] = assay: Growth inhibition of human DU145 cells by SRB assay; type: functional; procedure, shortened: as §1
KB [3] = assay: Growth inhibition of human KB cells by SRB assay; type: functional; procedure, shortened: as §1
A549 [4] = assay: Growth inhibition of human A549 cells by SRB assay; type: functional; procedure, shortened: as §1
[5] = Growth inhibition of human KBVIN cells at 20 ug/mL by SRB assay; type: functional; conditions: read-out: GI; procedure, shortened: as §1
KB [6] = assay: Growth inhibition of human KB cells at 20 ug/mL by SRB assay; type: functional; conditions: read-out: GI; procedure, shortened: as §1
A549 [7] = assay: Growth inhibition of human A549 cells at 20 ug/mL by SRB assay; type: functional; conditions: read-out: GI; procedure, shortened: as §1
DU-145 [8] = assay: Growth inhibition of human DU145 cells at 20 ug/mL by SRB assay; type: functional; conditions: read-out: GI; procedure, shortened: as §1
Tubulin = assay: Inhibition of tubulin assembly (unknown origin) pre-incubated with compound for 15 mins before GTP addition measured after 20 mins at 30 degC post GTP addition by turbidimetry; type: protein-complex assay, Homo sapiens
Procedure, shortened: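 Turbidity at 350 nm. Tubulin at 1.0 mg/mL (10 µM) was preincubated with varying compound concentrations for 15 min at 30 °C without GTP. Samples were chilled on ice and 0.4 mM GTP added, then moved to 0 °C cuvettes. After a rapid jump to 30 °C, assembly was followed for 20 min. IC50 is the concentration halving the turbidity increase relative to control.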

Tubulin (Homo sapiens) = Tubulin (Homo sapiens) (UniProt P68371+Q9H4B7+P0DPH7+P68366+Q13509+Q71U36+P04350+Q3ZCM7+P07437+P68363+Q9BQE3+Q6PEY2+Q13885+Q9BVA1+Q9BUF5); assay: Inhibition of [3H]colchicine binding to tubulin (unknown origin) at 5 uM incubated for 10 mins at 37 degC; type: protein-complex assay

Compound | GI50 [1] [nM] | GI50 (DU-145 [2]) [nM] | GI50 (KB [3]) [nM] | GI50 (A549 [4]) [µM] | inhibition of growth at 20 µg/mL [5] [%] | inhibition of growth at 20 µg/mL (KB [6]) [%] | inhibition of growth at 20 µg/mL (A549 [7]) [%] | inhibition of growth at 20 µg/mL (DU-145 [8]) [%] | IC50 (Tubulin) [nM] | inhibition (Tubulin (Homo sapiens)) [%]
C=CCN(c1ccc(OC)cc1)c1nc(Cl)ccc1[N+](=O)[O-] | 3150 | 2690 | 2610 | 3.33 | – | – | – | – | – | –
COc1ccc(N(C)c2nc(Cl)ccc2CO)cc1 | 2120 | 1960 | 2260 | 3.25 | – | – | – | – | – | –
COc1ccc(N(C)c2nc(Cl)ccc2[N+](=O)[O-])cc1OC | 16500 | 15000 | 16000 | 18.4 | – | – | – | – | – | –
COc1ccc(N(C)c2nc(OC)ccc2[N+](=O)[O-])cc1 | 2830 | 2700 | 3310 | 3.27 | – | – | – | – | – | –
CNc1ccc([N+](=O)[O-])c(N(C)c2ccc(OC)cc2)n1 | 9630 | 4450 | 4530 | 4.5 | – | – | – | – | – | –
CNC(=O)c1ccc(C(F)(F)F)nc1N(C)c1ccc(OC)cc1 | – | – | – | – | < 50 | < 50 | < 50 | < 50 | – | –
CCOC(=O)c1ccc(C(F)(F)F)nc1N(C)c1ccc(OC)cc1 | 1300 | 1300 | 1520 | 1.46 | – | – | – | – | – | –
COC(=O)c1ccc(N(C)c2nc(Cl)ccc2[N+](=O)[O-])cc1 | 2870 | 2220 | 2890 | 3 | – | – | – | – | – | –
CNc1ccc(C(=O)OC)c(N(C)c2ccc(OC)cc2)n1 | 920 | 1670 | 1360 | 3.43 | – | – | – | – | – | –
COCc1ccc(C(F)(F)F)nc1N(C)c1ccc(OC)cc1 | 1430 | 1290 | 1640 | 1.2 | – | – | – | – | – | –
COc1ccc(N(C)c2nc(Cl)ccc2C#N)cc1 | 18100 | 20400 | 22100 | 20.4 | – | – | – | – | – | –
CC(=O)O[C@H]1C(=O)[C@@]2(C)[C@H]([C@H](OC(=O)c3ccccc3)[C@]3(O)C[C@H](OC(=O)[C@H](O)[C@@H](NC(=O)c4ccccc4)c4ccccc4)C(C)=C1C3(C)C)[C@]1(OC(C)=O)CO[C@@H]1C[C@@H]2O [PACLITAXEL] | 1800 | 6.5 | 7.77 | 0.00818 | – | – | – | – | – | –
COC(=O)c1ccc(Cl)nc1N(C)c1ccc(OC)cc1 | 200 | 210 | 260 | 0.23 | – | – | – | – | 1400 | 80
COc1ccc(N(C)c2nc(C(F)(F)F)ccc2C(=O)O)cc1 | – | – | – | – | < 50 | < 50 | < 50 | < 50 | – | –
COc1ccc(N(C(C)=O)c2nc(Cl)ccc2[N+](=O)[O-])cc1 | 13900 | 11200 | 14300 | 11.8 | – | – | – | – | – | –
CNC(=O)c1ccc(Cl)nc1N(C)c1ccc(OC)cc1 | – | – | – | – | < 50 | < 50 | < 50 | < 50 | – | –
COc1ccc(N(C)c2nc(C(F)(F)F)ccc2-c2nnnn2C)cc1 | 1260 | 1160 | 1470 | 1.82 | – | – | – | – | – | –

Compound | GI50 [1] [nM] | GI50 (DU-145 [2]) [nM] | GI50 (KB [3]) [nM] | GI50 (A549 [4]) [µM] | inhibition of growth at 20 µg/mL [5] [%] | inhibition of growth at 20 µg/mL (KB [6]) [%] | inhibition of growth at 20 µg/mL (A549 [7]) [%] | inhibition of growth at 20 µg/mL (DU-145 [8]) [%] | IC50 (Tubulin) [nM] | inhibition (Tubulin (Homo sapiens)) [%]
COc1ccc(N(C)c2nc(C(F)(F)F)ccc2C#N)cc1 | 7910 | 10700 | 15300 | 7.21 | – | – | – | – | – | –
COc1ccc(N(C)c2nc(C(F)(F)F)ccc2CO)cc1 | 1750 | 1710 | 1920 | 2.13 | – | – | – | – | – | –
COc1ccc(N(C)c2nc(C(F)(F)F)ccc2-c2nnn[nH]2)cc1 | – | – | – | – | < 50 | < 50 | < 50 | < 50 | – | –
COCc1ccc(Cl)nc1N(C)c1ccc(OC)cc1 | 200 | 250 | 330 | 0.3 | – | – | – | – | 1500 | 88
CN(c1ccc(C#N)cc1)c1nc(Cl)ccc1[N+](=O)[O-] | 27000 | 21400 | 22100 | 24 | – | – | – | – | – | –
COC(=O)c1ccc(OC)nc1N(C)c1ccc(OC)cc1 | 4020 | 2450 | 4010 | 3.15 | – | – | – | – | – | –
COc1ccc(N(C)c2nc(Cl)ccc2C(=O)O)cc1 | – | – | – | – | < 50 | < 50 | < 50 | < 50 | – | –
CN(c1ccc(OC(F)(F)F)cc1)c1nc(Cl)ccc1[N+](=O)[O-] | – | – | – | – | < 50 | < 50 | < 50 | < 50 | – | –
COc1ccc(N(C)c2nc(C(F)(F)F)ccc2C(=O)OC(C)C)cc1 | – | – | – | – | < 50 | < 50 | < 50 | < 50 | – | –
COc1ccc(N(C)c2nc(Cl)ccc2C(=O)OC(C)C)cc1 | 17300 | 17800 | 14500 | 22 | – | – | – | – | – | –
COc1ccc(N(C)c2nc(Cl)ccc2[N+](=O)[O-])cc1 | 1860 | 1550 | 1780 | 2.2 | – | – | – | – | – | –
CCOC(=O)c1ccc(Cl)nc1N(C)c1ccc(OC)cc1 | 1430 | 1430 | 1800 | 1.81 | – | – | – | – | – | –
COc1cc(N(C)c2nc(Cl)ccc2[N+](=O)[O-])cc(OC)c1OC | – | – | – | – | < 50 | < 50 | < 50 | < 50 | – | –
COc1ccc(N(c2nc(Cl)ccc2[N+](=O)[O-])C2CCCC2)cc1 | – | – | – | – | < 50 | < 50 | < 50 | < 50 | – | –
COC(=O)c1ccc(C(F)(F)F)nc1N(C)c1ccc(OC)cc1 | 190 | 250 | 410 | 0.35 | – | – | – | – | 1700 | 82
COc1ccc(N(C)c2nc(C)ccc2[N+](=O)[O-])cc1 | 4190 | 3350 | 2920 | 4.42 | – | – | – | – | – | –
